Rows were chosen to be rich in hits. Some 2.3% of all compounds tested hit in one or more screens of this group.
MMP13 inh – inhibitors of human MMP13 | 65,000 tested, 0.07% active | MMP-13 fTHP FRET cleavage, Mca fluorescence | P45452 | inhibition, % at 4 µM;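 active means inhibition above the mean of compound-free control plate wells plus 3 SD, cut at about 14% in these data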;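 further: 0% = DMSO wells and 100% = wells with reference MMP-13 inhibitor after basal subtraction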
RORA act – activates the human nuclear receptor RORA. P35398. CHO-K1 Gal4-RORA LBD luciferase reporter, luminescence; percent increase over mock-subtracted basal signal. activation, % at 10 µM. 65,000 tested, 1.5% active. AID 560;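 active means activation above the mean of all tested compounds plus 3 SD, cut at about 49% in these data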;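 further: 0% = DMSO-treated RORA cells and 100% = added signal equal to DMSO minus mock-transfected cells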
WNV NS2B-NS3 inh – WNV NS2B-NS3 proteinase inhibition. 65,000 tested, 0.18% active. P06935. WNV NS2B-NS3 protease, fluorogenic substrate Ex360/Em465; stronger effect = lower value. z-score (no concentration beside the values); in the data active means z-score below about -3
MT1-MMP txn act – MT1-MMP promoter transcription activation. HT1080 MT1-MMP promoter luciferase reporter, luminescence, overnight; stronger effect = higher value. activation factor at 10 µM. 86,000 tested, 0.16% active;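 active means activation factor of at least 2 for MT1-MMP transcription at 10 µM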
SF-1 act – activates the human nuclear receptor SF-1; CHO-K1 Gal4-SF-1 LBD luciferase reporter; % increase over DMSO SF-1-specific signal; activation, % at 10 µM; 65,000 tested, 1.9% active;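 active means activation above the mean activation of all tested compounds plus 3 SD, cut at about 50% in these data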
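Material: Gal4–SF-1 LBD one-hybrid luciferase reporter in CHO-K1 cells | Amount: 4,000 cells per well | Compound dosing: 10 µM single point, 1% DMSO | Schedule: 20 h compound treatment, 37 °C | Measured by: SteadyLite luciferase luminescence | Evaluation: Percent activation versus DMSO | Control set: DMSO-treated SF-1-transfected cells as negative, DMSO-treated mock-transfected cells lacking SF-1 as background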
* hit, by the source's call; . = not tested or not shown.

SMILES	MMP13 inh	RORA act	WNV NS2B-NS3 inh	MT1-MMP txn act	SF-1 act
C=C(CC1(C(C)NP(=O)(c2ccccc2)c2ccccc2)CC1)c1ccccc1 (stereo not drawn)	.	.	.	1.1	.
Cc1ccc(-n2c(O)c(C=Nc3ccccc3N)c(=O)[nH]c2=O)cc1C	-2	55*	0.85	1.1	46
COP(=O)(OC)C(O)C(Cl)(Cl)Cl (stereo not drawn)	2	-30	-3.4*	1.1	-1
O=C1NC(=O)C(CCc2ccncc2)(C2CCCCC2)C(=O)N1	52*	-2	0.2	1.1	15
COC(=O)[C@@H]1C[C@@]2(O)[C@@H](O)[C@@H](O)[C@@H](O)C[C@H]2N1Cc1cccnc1	.	.	.	1	.
CCNCC1(c2ccc(OC)c(OC)c2)CCCC1	0	-18	-4.8*	1	4
c1ccc2cc3cc4ccccc4cc3cc2c1	.	.	.	1.8	.
Cc1ccc(-n2c(O)c(C=NCc3cccnc3)c(=O)[nH]c2=O)cc1C	3	10	-1.1	1.2	8
COc1ccc(N2CCN(C(CNC(=O)Oc3ccccc3)c3cccnc3)CC2)cc1 (stereo not drawn)	-6	-5	-7.2*	1.1	6
CCOP(=O)(OCC)C(NC(=O)C(Cl)Cl)C(Cl)(Cl)Cl (stereo not drawn)	.	.	.	1	.

Screens (PubChem)
